“And” between values parts separate entries of the source, which are not always exact repeats. Equal entries are not always repeated. Where two headings read alike, the source gives them in different places. Where no end group is shown, it is not given here.
Assays:
[1] = assay type: in vitro ADME, human; details: whole blood
How it was run: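 Validation arm: fresh whole blood in EDTA or BD P100 tubes, equilibrated 30 min at 4 °C. Spiked with four peptides not used in training, 10 nM each (final). Aliquots taken at 0–7.5 h and centrifuged 1800g for 10 min. Plasma deproteinised with acidified acetonitrile, then quantified by UPLC–MS/MS MRM. Decay constant taken from the ln-linear slope. T50/T90 derived assuming first-order kinetics, SEM by error propagation.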

[2] = assay type: in vitro ADME, human; details: for original content still present / detected in plasma: after 1 month of storage at −80 °C, P100 plasma; for T90 in days (±SEM) in P100 plasma: 50 nM, T90 extrapolated
How it was run: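 Cell-free plasma from BD P100 tubes spiked with the training peptide mix, 50 nM each (final). Aliquots stored at 4, −35 or −80 °C for up to 1 month. Sampled before storage and at 1, 7 and 30 days. Each 50 µL sample was acidified-acetonitrile precipitated, sonicated, boiled and centrifuged, then run by UPLC–MS/MS. Content normalised to baseline. T90 extrapolated from first-order decay fits.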

[3] = assay type: in vitro ADME, human; details: time frame of 7.5 h, at both 4 and 21 °C, all tubes
How it was run: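 Fresh donor whole blood, in EDTA, EDTA plus protease-inhibitor cocktail (1:100 final), BD P100 or BD P800 tubes, held 30 min at 4, 21 or 37 °C. Then spiked with peptide mix at 10 nM each (final). Sampled at 0, 2.5, 5 and 7.5 h and centrifuged. Plasma acetonitrile/formic acid precipitated and analysed by amide UPLC–ESI(+)–MS/MS MRM. T0-normalised ln areas fitted first-order (λ). T50/T90 reported ±SEM by error propagation, n = 4.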

[4] = external validation, P100 tube, 4 °C
[5] = head-to-head comparison, EDTA sampling tube at 4 °C
[6] = head-to-head comparison, P100 sampling tube at 4 °C
[7] = storage at 4 °C, n = 4, up to 1 month
[8] = storage at −35 °C, n = 4, thawed once, up to 1 month
[9] = storage at −80 °C, n = 4, thawed once, up to 1 month

With ESRLPKIRFDFIFPRKK [Q054] the “T50 [±SEM]” value [1, 4] was 1.87 [±0.17] h, the “T90 [±SEM] (time where 90% of the peptide is still present)” value [1, 4] was 0.28 [±0.03] h and the “decay constant (λ) [±SEM]” value [1, 4] was “–0.00619 [±0.00056]”.

In the case of ESRVSRIILDFLFQRKK [Q055], the “T50 [±SEM]” value [1, 4] was 1.49 [±0.12] h, the “T90 [±SEM] (time where 90% of the peptide is still present)” value [1, 4] was 0.23 [±0.02] h and the “decay constant (λ) [±SEM]” value [1, 4] was “–0.00776 [±0.00064]”. For the same substance, the “T50 [±SEM]” value [1, 5] was 1.35 [±0.33] h, the “T90 [±SEM]” value [1, 5] was 0.21 [±0.05] h and the “decay constant (λ) [±SEM]” value [1, 5] was “–0.00856 [±0.0021]”. The “T50 [±SEM]” value [1, 6] was 2.07 [±0.36] ^a h, the “T90 [±SEM]” value [1, 6] was 0.31 [±0.05] ^a h and the “decay constant (λ) [±SEM]” value [1, 6] was “–0.00559 [±0.00098]”.

With SDLPFEH [Q164, SDLPFEH] the “original content still present / detected in plasma” value [2] was “more than 95%”, the “T90 in days (±SEM) in P100 plasma” value [2, 7] was 0.95 (±0.23) days and the “T90 in days (±SEM) in P100 plasma” value [2, 8] was 33.8 (±45.91) days. The “T90 in days (±SEM) in P100 plasma” value [2, 9] was 96.3 (±136.01) days.

With SGSLSTFFRLFNRSFTQALGK [Q176] the “original content still present / detected in plasma” value [2] was “more than 95%”, the “T90 in days (±SEM) in P100 plasma” value [2, 7] was 0.48 (±0.02) days and the “T90 in days (±SEM) in P100 plasma” value [2, 8] was 16.4 (±6.98) days. For the same substance, the “T90 in days (±SEM) in P100 plasma” value [2, 9] was 46.4 (±64.18) days.

In the case of SIFTLVA [Q184, SIFTLVA], the “degradation of the peptide in whole blood” value [3] was “no degradation”, the “original content still present / detected in plasma” value [2] was roughly 25% and the “T90 in days (±SEM) in P100 plasma” value [2, 7] was 2.24 (±0.20) days. For the same substance, the “T90 in days (±SEM) in P100 plasma” value [2, 8] was 2.56 (±0.21) days and the “T90 in days (±SEM) in P100 plasma” value [2, 9] was 2.6 days and 2.61 (±0.23) days.

For SNLVECVFSLFKKCN [Q076], the “T90 in days (±SEM) in P100 plasma” value [2, 7] was 1.24 (±0.03) days, the “T90 in days (±SEM) in P100 plasma” value [2, 8] was 20.4 (±13.67) days and the “T90 in days (±SEM) in P100 plasma” value [2, 9] was 13.2 (±4.80) days.

— publication PMC7346264 (ACS Omega, 2020)
